Heme loss, P-450 loss and Cytochrome loss data for 1 compound are collected here from ChEMBL document CHEMBL1121948, “Alkylation of the prosthetic heme in cytochrome P-450 during oxidative metabolism of the sedative-hypnotic ethchlorvynol” (1982).

Holding throughout (assay type): functional
Assay [1] is filed under the species Rattus norvegicus. The assay can be described thus: Heme loss from phenobarbital pretreated rats was measured in the presence of oxygen and NADPH after 20 min. The method in brief:
(§1)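 This was a separate 20-min experiment using the standard microsomal mix at 37 °C: phenobarbital-induced rat microsomes at 1 mg/mL, 1 mM ethchlorvynol, 1 mM NADPH, EDTA and KCl in phosphate buffer pH 7.4. P-450 loss was measured spectroscopically and heme loss by the pyridine hemochromogen assay, both expressed in nmol. Values are the mean ± SD of three determinations.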

For assay [2], the species on record is Rattus norvegicus. Kind of assay: Cytochrome P-450 loss from phenobarbital pretreated rats was measured in the presence of oxygen and NADPH after 20 min. A digest of the protocol:
as §1

Assay [3] is filed under the species Rattus norvegicus. Kind of assay: Percentage cytochrome P-450 loss from phenobarbital pretreated rats was measured in the presence of oxygen and NADPH after 30 min. The method in brief: (§2)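 Liver microsomes from phenobarbital-pretreated male Sprague-Dawley rats (1 mg/mL protein) were incubated at 37 °C with 1 mM ethchlorvynol, 1 mM NADPH, 1.5 mM EDTA and 150 mM KCl in […], pH 7.4, under air. The reaction was started with NADPH. Cytochrome P-450 loss was measured spectroscopically. Values are the mean ± SD of three determinations.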

For assay [4], the species on record is Rattus norvegicus. The assay can be described thus: Percentage cytochrome P-450 loss from phenobarbital pretreated rats was measured in the presence of the Ethchlorvynol after 20 min; Not detectable.
For assay [5], the species on record is Rattus norvegicus. The assay can be described thus: Percentage cytochrome P-450 loss from phenobarbital pretreated rats was measured in the presence of the NADPH after 10 min; Not detectable.
For assay [6], the species on record is Rattus norvegicus. Kind of assay: Percentage cytochrome P-450 loss from phenobarbital pretreated rats was measured in the presence of oxygen and NADPH after 10 min. A digest of the protocol:
as §2

Assay [7] is filed under the species Rattus norvegicus. Kind of assay: Percentage cytochrome P-450 loss from phenobarbital pretreated rats was measured in the presence of the oxygen after 20 min.
For assay [8], the species on record is Rattus norvegicus. The assay can be described thus: Percentage cytochrome P-450 loss from phenobarbital pretreated rats was measured in the presence of the Ethchlorvynol after 30 min; Not detectable.
For assay [9], the species on record is Rattus norvegicus. The assay can be described thus: Percentage cytochrome P-450 loss from phenobarbital pretreated rats was measured in the presence of the NADPH after 20 min; Not detectable.
The species named for assay [10] is Rattus norvegicus. The assay can be described thus: Percentage cytochrome P-450 loss from phenobarbital pretreated rats was measured in the presence of the Ethchlorvynol after 10 min; Not detectable.
The species named for assay [11] is Rattus norvegicus. Kind of assay: Percentage cytochrome P-450 loss from phenobarbital pretreated rats was measured in the presence of the NADPH after 30 min; Not detectable.
For assay [12], the species on record is Rattus norvegicus. Kind of assay: Percentage cytochrome P-450 loss from phenobarbital pretreated rats was measured in the presence of oxygen and NADPH after 20 min. The method in brief:
as §2

The structures appear in SMILES notation.

Consider `C#CC(O)(/C=C/Cl)CC` (configuration not stated) [ETHCHLORVYNOL], for which the Heme loss in the assay listed under Rattus norvegicus [1] came out at 0.32 nM. In addition, the P-450 loss in the assay filed under Rattus norvegicus [2] came to 0.52 nM. Moreover, the Cytochrome loss in the assay listed under Rattus norvegicus [3] was 38%; in the assay listed under Rattus norvegicus [4] it was “Not detectable”; in the assay filed under Rattus norvegicus [5], “Not detectable”; in the assay filed under Rattus norvegicus [6], 30%; in the assay filed under Rattus norvegicus [7] it was 4%; in the assay filed under Rattus norvegicus [8], “Not detectable”. Moreover, the Cytochrome loss result in the assay listed under Rattus norvegicus [9] was “Not detectable”; in the assay listed under Rattus norvegicus [10], “Not detectable”; in the assay filed under Rattus norvegicus [11], “Not detectable”; in the assay listed under Rattus norvegicus [12] it was 35%.
